Each structure is given as a SMILES string. Calls of active or inactive are those of the source. The calls are words filed in the database; no cut-off is given here. Some results are limits rather than exact numbers.

The first data set has as its system Rattus norvegicus. The data set can be described thus: Toxicity in rat assessed as change in cardiac noradrenaline level at 0.1 mg/kg. The format is organism-based, Heart. Details: dose 0.1 mg/kg. To be noted: in vivo. An outline of the steps: (§1)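 Rats were given single or repeated (5 days) administration, and cardiac noradrenaline levels were measured.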
As to `CCC(C)(C)NC(=NC#N)Nc1cccnc1`, the Activity result is on record as “Non-toxic”.

For `CC(C)(C)/N=C(/NC#N)Nc1cccnc1`, the Activity entry is given as “Non-toxic”.

A further data set has as its system Rattus norvegicus. Description: Toxicity in rat assessed as change in cardiac noradrenaline level at 0.1 mg/kg for 5 days. To be noted: in vivo, 120 h. Details: dose 0.1 mg/kg. It counts as organism-based, Heart. The essentials:
as §1
In the case of `CCC(C)(C)NC(=NC#N)Nc1cccnc1`, the Activity result was “Non-toxic”.

With `CC(C)(C)/N=C(/NC#N)Nc1cccnc1`, the Activity entry is “Non-toxic”.

The species named for another data set is Rattus norvegicus. The data set can be described thus: Toxicity in rat assessed as effect on contraction of nictitating membranes by preganglionic stimulation. It counts as organism-based, Nictitating membrane. To be noted: in vivo.
Consider `CCC(C)(C)NC(=NC#N)Nc1cccnc1`, for which the Activity result is “Non-toxic”.

With `CC(C)(C)/N=C(/NC#N)Nc1cccnc1`, the Activity entry was “Non-toxic”.

Test system in a further data set: not listed separately
The data set can be described thus: Toxicity in po dosed mouse assessed as mortality after 7 days. To be noted: in vivo.
What is called LD50 is the dose expected to kill half of the subjects tested. For `CCC(C)(C)NC(=NC#N)Nc1cccnc1`, the LD50 at 168 h was > 1000 mg/kg.

On to `CC(C)(C)/N=C(/NC#N)Nc1cccnc1`, for which the LD50 at 168 h is > 1000 mg/kg.

In the case of `CC(C)C(C)(C)/N=C(\NC#N)Nc1ccncc1`, the LD50 at 168 h amounted to 1000 mg/kg.

In the case of `N#CN/C(=N\c1ccccc1)Nc1cccnc1`, the LD50 at 168 h was > 1000 mg/kg.

As for `CC(/N=C(\NC#N)Nc1ccncc1)C1CC1` (configuration not stated), the LD50 at 168 h was 200 mg/kg.

Regarding `N#CN/C(=N\C1CCCCC1)Nc1ccncc1`, the LD50 at 168 h is 600 mg/kg.

In the case of `CC(C)(C)C(C)(C)/N=C(\NC#N)Nc1ccncc1`, the median lethal dose (LD50) at 168 h was > 1000 mg/kg.

In the case of `CCC(C)(C)N/C(=N\C#N)Nc1ccccc1`, the LD50 at 168 h is > 1000 mg/kg.

As for `CC(C)(C)N/C(=N\C#N)Nc1c(Cl)cccc1Cl`, the 50% lethal dose (LD50) at 168 h was > 1000 mg/kg.

Consider `Cn1nc(-c2ccc(Cl)cc2)cc1N/C(=N/C#N)NC(C)(C)C`, for which the LD50 at 168 h was > 1000 mg/kg.

For `N#CN/C(=N\CC1CCCO1)Nc1cccnc1` (configuration not stated), the 50% lethal dose (LD50) at 168 h was > 1000 mg/kg.

On to `N#CN/C(=N\C1CCCCC1)Nc1cccnc1`, for which the median lethal dose (LD50) at 168 h was > 1000 mg/kg.

For `CC(C)CC(C)(C)/N=C(\NC#N)Nc1ccncc1`, the median lethal dose (LD50) at 168 h was > 1000 mg/kg.

As for `CC(C)(C)C/N=C(\NC#N)Nc1ccncc1`, the LD50 at 168 h worked out at 600 mg/kg.

Take `N#CN/C(=N\C1CC1)Nc1cccnc1`: the 50% lethal dose (LD50) at 168 h was > 1000 mg/kg.

For `CCC(C)(C)N/C(=N\c1ncccn1)Nc1cccnc1.Cl`, the LD50 at 168 h turned out to be 1000 mg/kg.

Regarding `CC(C)/N=C(\NC#N)Nc1cccnc1`, the median lethal dose (LD50) at 168 h is > 1000 mg/kg.

For the molecule `CCC(C)(C)N/C(=N\c1cnccn1)Nc1cccnc1`, the LD50 at 168 h is 800 mg/kg.

The next data set has as its system Rattus norvegicus. The data set can be described thus: Hypotensive activity in po dosed spontaneously hypertensive Wistar-Okamoto rat assessed as dose required to cause 30 mmHg fall of blood pressure administered for 5 days. It counts as functional. To be noted: 120 h, read-out: MED.
Take `CC(C)(C)/N=C(/NC#N)Nc1cccnc1`: the minimal effective dose is 0.1 mg/kg.

With `CC(C)C(C)(C)/N=C(\NC#N)Nc1ccncc1`, the minimal effective dose is 20 mg/kg.

`N#CN/C(=N\c1ccccc1)Nc1cccnc1`: the minimal effective dose was 5 mg/kg.

Regarding `CC(/N=C(\NC#N)Nc1ccncc1)C1CC1` (configuration not stated), the minimal effective dose is 3 mg/kg.

With `N#CN/C(=N\C1CCCCC1)Nc1ccncc1`, the minimal effective dose worked out at 20 mg/kg.

Consider `CC(C)(C)C(C)(C)/N=C(\NC#N)Nc1ccncc1`, for which the minimal effective dose is 20 mg/kg.

For the molecule `CCC(C)(C)N/C(=N\C#N)Nc1ccccc1`, the minimal effective dose is 50 mg/kg.

In the case of `CC(C)(C)N/C(=N\C#N)Nc1c(Cl)cccc1Cl`, the minimal effective dose is > 50 mg/kg.

In the case of `Cn1nc(-c2ccc(Cl)cc2)cc1N/C(=N/C#N)NC(C)(C)C`, the minimal effective dose is > 50 mg/kg.

On to `N#CN/C(=N\CC1CCCO1)Nc1cccnc1` (configuration not stated), for which the minimal effective dose was found to be 50 mg/kg.

Turning to `N#CN/C(=N\C1CCCCC1)Nc1cccnc1`, the minimal effective dose was 20 mg/kg.

As to `CC(C)CC(C)(C)/N=C(\NC#N)Nc1ccncc1`, the minimal effective dose was determined as 20 mg/kg.

For the molecule `CC(C)(C)C/N=C(\NC#N)Nc1ccncc1`, the minimal effective dose stood at 5 mg/kg.

For `N#CN/C(=N\C1CC1)Nc1cccnc1`, the minimal effective dose amounted to 20 mg/kg.

As to `CCC(C)(C)N/C(=N\c1ncccn1)Nc1cccnc1.Cl`, the minimal effective dose was > 35 mg/kg.

`CC(C)/N=C(\NC#N)Nc1cccnc1`: the minimal effective dose was determined as 2.5 mg/kg.

Regarding `CCC(C)(C)N/C(=N\c1cnccn1)Nc1cccnc1`, the minimal effective dose was determined as 25 mg/kg.

Test system in another data set: not listed separately
Description: Toxicity in po dosed Sprague-Dawley rat assessed as mortality after 7 days. The format is organism-based. To be noted: in vivo.
For the molecule `CCC(C)(C)NC(=NC#N)Nc1cccnc1`, the median lethal dose (LD50) at 168 h is 14 mg/kg.

In the case of `CC(C)(C)/N=C(/NC#N)Nc1cccnc1`, the LD50 at 168 h turned out to be 278 mg/kg.

For another data set, the system named is Rattus norvegicus. Description: Hypotensive activity in spontaneously hypertensive Wistar-Okamoto rat assessed as maximum change in mean blood pressure at 0.01 mg/kg, po relative to control. It counts as functional.
Settings: not given
The essentials: (§2)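 Spontaneously hypertensive Wistar-Okamoto rats, five per dose, received compound orally, dissolved or suspended in 0.5% carboxymethylcellulose. Blood pressure was measured indirectly by tail cuff in restrained conscious rats before dosing and at 2, 4, 6, 8, 12 and 24 h. Maximum change was measured after a single administration and given as mean ± error.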
In the case of `CC(C)(C)/N=C(/NC#N)Nc1cccnc1`, the Activity was -26 mmHg.

The test system of another data set is Rattus norvegicus. Description: Hypotensive activity in spontaneously hypertensive Wistar-Okamoto rat assessed as maximum change in mean blood pressure at 0.05 mg/kg, po relative to control. The format is functional.
Settings: not given
An outline of the steps:
as §2
As to `CC(C)(C)/N=C(/NC#N)Nc1cccnc1`, the Activity is -37 mmHg.

The subject of a further data set is Rattus norvegicus. Description: Hypotensive activity in spontaneously hypertensive Wistar-Okamoto rat assessed as maximum change in mean blood pressure at 0.1 mg/kg, po relative to control.
Settings: not given
It counts as functional. The essentials: as §2
`CC(C)(C)/N=C(/NC#N)Nc1cccnc1`: the Activity is given as -72 mmHg.

A further data set relates to Rattus norvegicus. The data set can be described thus: Hypotensive activity in spontaneously hypertensive Wistar-Okamoto rat assessed as time required for persistence of hypotensive effect at 0.01 mg/kg, po. The format is functional.
Settings: not given
The essentials: (§3)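 SHR (Wistar-Okamoto), five per dose, were given an oral dose in 0.5% carboxymethylcellulose. Indirect cuff pressure in restrained conscious rats was read before dosing and at 2, 4, 6, 8, 12 and 24 h. Duration (h) was scored while pressure remained 15 mmHg or more below the initial reading.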
Turning to `CC(C)(C)/N=C(/NC#N)Nc1cccnc1`, the Time came out at 4 h.

Another data set has as its system Rattus norvegicus. Description: Hypotensive activity in spontaneously hypertensive Wistar-Okamoto rat assessed as time required for persistence of hypotensive effect at 0.05 mg/kg, po. The format is functional.
Settings: not given
The essentials: as §3
Turning to `CC(C)(C)/N=C(/NC#N)Nc1cccnc1`, the Time was 6 h.

The next data set concerns Rattus norvegicus. The data set can be described thus: Hypotensive activity in spontaneously hypertensive Wistar-Okamoto rat assessed as time required for persistence of hypotensive effect at 0.1 mg/kg, po. The format is functional.
Settings: not given
The essentials: as §3
Consider `CC(C)(C)/N=C(/NC#N)Nc1cccnc1`, for which the Time was >8 h.

For a further data set, the system named is Canis familiaris. Description: Hypotensive activity in conscious renal hypertensive dog assessed as maximum change in mean blood pressure at 0.05 mg/kg, po measured for 8 hrs relative to control. It counts as functional, Canis lupus familiaris.
Settings: not given
The essentials: (§4)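 Renal hypertensive dogs, conscious, dosed orally in soft gelatin capsules, three dogs per dose. Mean blood pressure was taken indirectly with an Arteriosonde, standing animals in a semi-insonorized room, just before dosing and then hourly for 8 h. Maximum change was measured after a single administration and given as mean ± error.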
For `CC(C)(C)/N=C(/NC#N)Nc1cccnc1`, the Activity is -25 mmHg.

The test system of the next data set is Canis familiaris. Description: Hypotensive activity in conscious renal hypertensive dog assessed as maximum change in mean blood pressure at 0.1 mg/kg, po measured for 8 hrs relative to control. It counts as functional, Canis lupus familiaris.
Settings: not given
An outline of the steps:
as §4
As for `CC(C)(C)/N=C(/NC#N)Nc1cccnc1`, the Activity is given as -45 mmHg.

For a further data set, the system named is Canis familiaris. The data set can be described thus: Hypotensive activity in conscious renal hypertensive dog assessed as maximum change in mean blood pressure at 0.25 mg/kg, po measured for 8 hrs relative to control. The format is functional, Canis lupus familiaris.
Settings: not given
The essentials:
as §4
Consider `CC(C)(C)/N=C(/NC#N)Nc1cccnc1`, for which the Activity is given as -62 mmHg.

Another data set has as its system Canis familiaris. Description: Hypotensive activity in conscious renal hypertensive dog assessed as time required for persistence of hypotensive effect at 0.05 mg/kg, po measured for 8 hrs. It counts as functional, Canis lupus familiaris.
Settings: not given
An outline of the steps:
(§5)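 Conscious renal hypertensive dogs received single oral doses in soft gelatin capsules, three per dose. Indirect standing blood pressure was read before dosing and hourly to 8 h. Duration (h) was the time the pressure stayed 15 mmHg or more below the initial value, which was taken as persistence of the hypotensive effect.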
As to `CC(C)(C)/N=C(/NC#N)Nc1cccnc1`, the Time came out at 2 h.

For another data set, the system named is Canis familiaris. The data set can be described thus: Hypotensive activity in conscious renal hypertensive dog assessed as time required for persistence of hypotensive effect at 0.1 mg/kg, po measured for 8 hrs. It counts as functional, Canis lupus familiaris.
Settings: not given
An outline of the steps:
as §5
As to `CC(C)(C)/N=C(/NC#N)Nc1cccnc1`, the Time was 4 h.

For a further data set, the system named is Canis familiaris. Description: Hypotensive activity in conscious renal hypertensive dog assessed as time required for persistence of hypotensive effect at 0.25 mg/kg, po measured for 8 hrs. It counts as functional, Canis lupus familiaris.
Settings: not given
The essentials:
as §5
On to `CC(C)(C)/N=C(/NC#N)Nc1cccnc1`, for which the Time turned out to be 6 h.

The test system of a further data set is Rattus norvegicus. Description: Hypotensive activity in po dosed spontaneously hypertensive Wistar-Okamoto rat relative to guancydine. It counts as functional.
Settings: not given
As for `CC(C)(C)/N=C(/NC#N)Nc1cccnc1`, the “fold change (FC)” value worked out at 100.

The species entered for the next data set is Felis catus. The data set can be described thus: Hypotensive activity in decerebrated cat. It counts as functional, organism-based.
Settings: not given
For the molecule `CC(C)(C)/N=C(/NC#N)Nc1cccnc1`, the result was Active.
